Publication PMC5237703 (Acta Pharmaceutica Sinica. B, 2016)

How the values were obtained:
[1] = system: breast carcinoma cell line MDA-MB-231; assay: MTT cytotoxicity assay, MDA-MB-231; type: cell-based; conditions: Homo sapiens, MDA-MB-231, 72 h, read-out: IC50 Breast MDAMB-231
Method in brief: (§1)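 Cells grown as adherent monolayers in DMEM with 10% FBS at 37 °C under humidified 5% CO2. Cells were trypsin-harvested and seeded at 5×10^3 per well, then graded concentrations of test compound were added for 72 h. MTT (4 mg/mL solution) was added for 4 h, formazan dissolved in DMSO and A570 read. IC50 derived from percent survival; mean ± SD, 2–3 experiments in triplicate.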

[2] = target: T1, COX-1 (Ovis aries, UniProt P05979); assay: COX-1 inhibition, chromogenic TMPD oxidation assay; type: biochemical, Ram
T1 sequence (P05979 25-600): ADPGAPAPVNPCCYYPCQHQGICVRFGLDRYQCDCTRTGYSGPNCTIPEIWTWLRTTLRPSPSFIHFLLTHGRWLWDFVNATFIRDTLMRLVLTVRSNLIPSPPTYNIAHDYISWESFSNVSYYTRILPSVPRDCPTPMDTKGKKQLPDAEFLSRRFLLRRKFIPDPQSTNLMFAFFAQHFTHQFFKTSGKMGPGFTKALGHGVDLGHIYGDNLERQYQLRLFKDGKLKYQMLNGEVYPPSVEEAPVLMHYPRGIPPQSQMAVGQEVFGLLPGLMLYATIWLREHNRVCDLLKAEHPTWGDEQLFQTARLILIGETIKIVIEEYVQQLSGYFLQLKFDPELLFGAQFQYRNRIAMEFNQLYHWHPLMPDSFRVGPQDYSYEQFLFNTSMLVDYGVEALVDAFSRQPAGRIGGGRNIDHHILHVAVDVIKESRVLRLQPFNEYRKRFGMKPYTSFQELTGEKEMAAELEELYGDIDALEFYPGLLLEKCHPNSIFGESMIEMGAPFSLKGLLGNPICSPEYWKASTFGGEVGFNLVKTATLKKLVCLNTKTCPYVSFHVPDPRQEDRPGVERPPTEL

[3] = system: MCF-7 (breast cancer); assay: MTT cytotoxicity assay, MCF-7; type: cell-based, human; conditions: Homo sapiens, MCF7, 72 h, read-out: IC50 Breast MCF-7
Method in brief: (§2)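 Media: EMEM for MCF-7, McCoy's 5a for SaOS-2, RPMI-1640 for K562, each with NaHCO3, sodium pyruvate, 10% fetal calf serum and 1% penicillin/streptomycin. Culture at 37 °C, humidified 5% CO2. Seeded 5×10^3 cells/well and exposed to graded test compound for 72 h. MTT for 4 h, DMSO solubilisation, A570. IC50 from percent survival; mean ± SD, 2–3 experiments in triplicate.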

[4] = system: Lung cancer cell line A549; assay: MTT cytotoxicity assay, A549; type: cell-based; conditions: Homo sapiens, A549, read-out: IC50 Lung A549
[5] = system: colon carcinoma cell line HCT-15; assay: MTT cytotoxicity assay, HCT-15; type: cell-based; conditions: Homo sapiens, HCT-15, 72 h, read-out: IC50 Colon HCT15
Method in brief: as §1

[6] = system: K562 (myelogenous leukemia); assay: MTT cytotoxicity assay, K562; type: cell-based, human; conditions: Homo sapiens, K562, 72 h, read-out: IC50 Blood K562
Method in brief: as §2

[7] = system: pancreatic cancer cell line PANC-1; assay: MTT cytotoxicity assay, PANC-1; type: cell-based; conditions: Homo sapiens, PANC-1, 72 h, read-out: IC50 Pancreas PANC-1
Method in brief: as §1

[8] = system: SaOS-2 (osteosarcoma); assay: MTT cytotoxicity assay, SaOS-2; type: cell-based, human; conditions: Homo sapiens, SAOS-2, 72 h, read-out: IC50 Bone SaoS2
Method in brief: as §2

[9] = system: breast carcinoma cell line MDA-MB-468; assay: MTT cytotoxicity assay, MDA-MB-468; type: cell-based; conditions: Homo sapiens, MDA-MB-468, 72 h, read-out: IC50 Breast MDAMB-468
Method in brief: as §1

[10] = system: mouse fibroblast KB-31; assay: MTT cytotoxicity assay, KB-31; type: cell-based; conditions: KB 3-1, 72 h, read-out: IC50 Mouse fibroblast KB-31
Method in brief: as §1

[11] = system: prostatic cancer cell line DU-145; assay: MTT cytotoxicity assay, DU-145; type: cell-based; conditions: Homo sapiens, DU-145, 72 h, read-out: IC50 Prostate DU-145
Method in brief: as §1

[12] = system: human embryonic kidney cells HEK293; assay: MTT cytotoxicity assay, HEK293; type: cell-based; conditions: Homo sapiens, HEK293, 72 h, read-out: IC50 Normal HEK293
Method in brief: as §1

[13] = target: T2, Recombinant human COX-2 (Homo sapiens, UniProt P35354); assay: biochemical; type: biochemical; conditions: for IC50: IC50 COX-2, recombinant human COX-2, TMPD oxidation at 603 nm; for Selectivity ratio COX-2/COX-1: ratio of IC50 COX-2 to IC50 COX-1
T2 sequence (P35354 18-604): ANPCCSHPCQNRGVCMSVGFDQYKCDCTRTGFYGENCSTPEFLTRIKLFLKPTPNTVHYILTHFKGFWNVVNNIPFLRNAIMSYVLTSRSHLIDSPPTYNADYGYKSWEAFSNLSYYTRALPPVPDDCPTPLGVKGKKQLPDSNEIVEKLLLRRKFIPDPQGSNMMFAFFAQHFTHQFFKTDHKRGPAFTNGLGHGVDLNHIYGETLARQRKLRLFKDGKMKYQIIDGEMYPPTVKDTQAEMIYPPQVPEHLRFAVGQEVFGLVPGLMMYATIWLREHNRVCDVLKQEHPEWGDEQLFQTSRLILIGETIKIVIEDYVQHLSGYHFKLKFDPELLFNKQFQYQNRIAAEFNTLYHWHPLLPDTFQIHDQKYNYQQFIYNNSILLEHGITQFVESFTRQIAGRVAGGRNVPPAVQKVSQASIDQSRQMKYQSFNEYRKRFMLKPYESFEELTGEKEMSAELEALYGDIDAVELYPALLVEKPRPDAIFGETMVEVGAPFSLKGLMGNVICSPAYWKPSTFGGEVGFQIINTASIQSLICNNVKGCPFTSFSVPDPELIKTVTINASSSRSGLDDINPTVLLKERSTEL

| SMILES | IC50 [1] [µM] | IC50 [2] [µM] | IC50 [3] [µM] | IC50 [4] [µM] | IC50 [5] [µM] | IC50 [6] [µM] | IC50 [7] [µM] | IC50 [8] [µM] | IC50 [9] [µM] | IC50 [10] [µM] | IC50 [11] [µM] | IC50 [12] [µM] | IC50 [13] [µM] | Selectivity ratio COX-2/COX-1 [13] | selectivity for COX-2 over COX-1 ([13]; from IC50 values against COX-2 and COX-1) [fold] |
| --- | --- | --- | --- | --- | --- | --- | --- | --- | --- | --- | --- | --- | --- | --- | --- |
| COc1cccc(-c2nc3cccnc3n2-c2ccc(F)cc2)c1 [Compound 3b, 3-(4-Fluorophenyl)-2-(3-methoxyphenyl)-3H-imidazo[4,5-b]pyridine] | > 100 | 15 ± 0.13 | 69 | > 100 | > 100 | 46 | > 100 | 67 | 66.5 | 75 | > 100 | > 100 |  |  |  |
| Fc1ccc(-n2c(-c3cccc(C(F)(F)F)c3)nc3cccnc32)cc1 [Compound 3c, 3-(4-Fluorophenyl)-2-(3-(trifluoromethyl)phenyl)-3H-imidazo[4,5-b]pyridine] | > 100 | 36 ± 1.4 | 44 | > 100 | > 100 | 42 | > 100 | 52.5 | > 100 | > 100 | > 100 | > 100 | 15.1 ± 0.9 | 0.42 |  |
| FC(F)(F)c1cccc(-c2nc3cccnc3n2-c2ccc(Cl)cc2)c1 [Compound 3f, 3-(4-Chlorophenyl)-2-(3-(trifluoromethyl)phenyl)-3H-imidazo[4,5-b]pyridine] | > 100 | 21.8 ± 1.1 | 49.9 | > 100 | > 100 | 43 | > 100 | 53.5 | > 100 | > 100 | > 100 | > 100 | 9.2 ± 0.02 | 0.42 | 2 |
| COc1cc(-c2nc3cccnc3n2-c2ccc(Cl)cc2)cc(OC)c1OC [Compound 3g, 3-(4-Chlorophenyl)-2-(3,4,5-trimethoxyphenyl)-3H-imidazo[4,5-b]pyridine] | > 100 | 19.1 ± 0.3 | 56 | > 100 | > 100 | 47 | 83.5 | 55 | 69.3 | 64.4 | > 100 | > 100 | 22.4 ± 2.5 | 1.17 |  |
